Experiment [1] has as its target T1, Galactocerebrosidase (Mus musculus, UniProt P54818).
T1 sequence (P54818 whole entry): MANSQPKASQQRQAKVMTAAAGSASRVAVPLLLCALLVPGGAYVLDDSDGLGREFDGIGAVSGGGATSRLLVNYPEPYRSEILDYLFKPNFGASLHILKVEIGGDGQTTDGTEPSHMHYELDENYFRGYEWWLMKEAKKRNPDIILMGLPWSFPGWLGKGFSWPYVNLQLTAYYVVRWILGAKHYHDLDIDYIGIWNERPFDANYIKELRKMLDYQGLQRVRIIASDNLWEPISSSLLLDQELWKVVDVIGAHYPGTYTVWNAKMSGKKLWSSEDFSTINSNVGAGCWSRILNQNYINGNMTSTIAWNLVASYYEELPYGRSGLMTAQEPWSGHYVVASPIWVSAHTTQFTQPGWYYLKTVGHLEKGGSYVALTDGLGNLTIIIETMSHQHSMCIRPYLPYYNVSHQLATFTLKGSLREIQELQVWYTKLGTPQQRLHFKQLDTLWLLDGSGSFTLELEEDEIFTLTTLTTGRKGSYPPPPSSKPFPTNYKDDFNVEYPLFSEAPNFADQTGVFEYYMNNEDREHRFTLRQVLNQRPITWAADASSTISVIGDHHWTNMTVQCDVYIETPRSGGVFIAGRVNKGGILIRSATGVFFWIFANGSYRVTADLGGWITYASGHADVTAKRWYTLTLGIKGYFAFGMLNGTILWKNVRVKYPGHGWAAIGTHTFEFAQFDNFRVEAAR
As to the kind of experiment: Inhibition of mouse N-terminal His6-tagged GALC expressed in HEK293T cells using p-nitrophenyl-beta-D-galactopyranoside as substrate.

A short description of experiment [2]: Inhibition of Aspergillus oryzae beta-galactosidase using […] as substrate preincubated for 30 mins followed by substrate addition by UV-vis spectrophotometry analysis.
A short description of experiment [3]: Inhibition of Escherichia coli beta-galactosidase using […] as substrate preincubated for 30 mins followed by substrate addition by UV-vis spectrophotometry analysis.
A short description of experiment [4]: Inhibition of green coffee beans beta-galactosidase using […] as substrate preincubated for 30 mins followed by substrate addition by UV-vis spectrophotometry analysis. On the set-up: species or system Coffea arabica.
The target of experiment [5] is T2, Galactocerebrosidase (Mus musculus) (UniProt P54818).
T2 sequence (whole entry): T1 sequence (P54818 whole entry)
As to the kind of experiment: Stabilization of mouse N-terminal His6-tagged GALC expressed in HEK293T cells assessed as change in melting temperature at pH 4.6 by differential scanning fluorimetry. It is filed as cell-based. The essentials:
(§1)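 GALC thermal melt curves recorded with and without ligand at 0.5 mM, at pH values from 4.6 to 7.4. Tm is read from each curve, and ΔTm is taken against GALC alone at the same pH. Runs were done in triplicate.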
In general terms: DSF heats the sample and reads unfolding from a dye or from intrinsic fluorescence.

The target of experiment [6] is T2, Galactocerebrosidase (Mus musculus). As to the kind of experiment: Stabilization of mouse N-terminal His6-tagged GALC expressed in HEK293T cells assessed as change in melting temperature at pH 6.6 by differential scanning fluorimetry. It is filed as cell-based. Put shortly: as §1
Experiment [7] has the same target. As to the kind of experiment: Stabilization of mouse N-terminal His6-tagged GALC expressed in HEK293T cells assessed as change in melting temperature at pH 7.4 by differential scanning fluorimetry. It is filed as cell-based. Put shortly:
as §1

For experiment [8] the target is unchanged. As to the kind of experiment: Stabilization of mouse N-terminal His6-tagged GALC expressed in HEK293T cells assessed as melting temperature at 0.5 mM at pH 5.6 by differential scanning fluorimetry (reference value: 62.8 degreeC). In kind it is cell-based. Put shortly:
as §1

Experiment [9] has the same target. As to the kind of experiment: Stabilization of mouse N-terminal His6-tagged GALC expressed in HEK293T cells assessed as change in melting temperature at pH 5.6 by differential scanning fluorimetry. In kind it is cell-based. Put shortly: as §1
Experiment [10] has the same target. As to the kind of experiment: Stabilization of mouse N-terminal His6-tagged GALC expressed in HEK293T cells assessed as melting temperature at 0.5 mM at pH 4.6 by differential scanning fluorimetry (reference value: 62.2 degreeC). It is filed as cell-based. Put shortly: as §1
The target is the same in experiment [11]. As to the kind of experiment: Stabilization of mouse N-terminal His6-tagged GALC expressed in HEK293T cells assessed as melting temperature at 0.5 mM at pH 7.4 by differential scanning fluorimetry (reference value: 53.4 degreeC). It is filed as cell-based. The essentials: as §1
For experiment [12] the target is unchanged. As to the kind of experiment: Stabilization of mouse N-terminal His6-tagged GALC expressed in HEK293T cells assessed as melting temperature at 0.5 mM at pH 6.6 by differential scanning fluorimetry (reference value: 59.6 degreeC). In kind it is cell-based. Put shortly:
as §1

In general, Ki refers to a measure of affinity in units of concentration, obtained from inhibition or displacement. As to `OC[C@@H]1[C@H](O)[C@H](O)[C@@H]2CC[C@H]1N2`, the Ki in [1] is 2300 µM; in [2], 0.13 µM; in experiment [3] it was above 1000 µM; in experiment [4], above 1000 µM.

In general, ΔTm refers to the change in melting temperature against a reference sample. `OC[C@@H]1[C@H](O)[C@H](O)[C@]2(O)CC[C@H]1N2`: the Ki in experiment [1] is 7 µM; in [2] it was 0.031 µM; in experiment [3] it was above 1000 µM; in experiment [4], above 1000 µM. For the same molecule, the ΔTm was 5.8 °C in experiment [5], 5.4 °C in experiment [6], 1.4 °C in [7] and 5.2 °C in experiment [9]. Further, the Tm in experiment [8] was 68 °C; in experiment [10], 68 °C; in experiment [11], 54.8 °C; in experiment [12], 65 °C.

Values taken from ChEMBL document CHEMBL4673386, “The Bicyclic Form of galacto-Noeurostegine Is a Potent Inhibitor of β-Galactocerebrosidase” (ACS Med Chem Lett, 2021).
